In the library only some 0.73% were active in any assay of this set; here they are far more common.
C-LANA FP – blocks KSHV LANA C-terminal domain binding to DNA; MBP-C-LANA/FAM-LBS DNA binding, fluorescence polarization; inhibition, % at 9 µM; hit rate 0.078% among 340,000;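 active = highest replicate inhibition at or above 60% at 9 µM, even if other replicates fall short; inactive = all replicates below 60% inhibition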;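 also: 0% = neutral control wells and 100% = 4 µM acridine orange control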
cardiac RTF act – cardiac RTF calcium sensitization. P19429+P45379. IANBD-labeled TnC RTF fluorescence at EC20 calcium; 0% EC20 calcium, 100% full calcium. activation, % at 7.2 µM. hit rate 0.24% among 340,000;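 active = activation above the mean over all tested compounds plus 3 SD, cut at about 30% in these data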;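 also: rise in fluorescence read as greater calcium sensitivity of cardiac thin filaments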
Keap1-Nrf2 PPI – inhibitors of human Keap1-Nrf2 protein-protein interaction; Q14145; Keap1 Kelch-Nrf2 peptide fluorescence polarization, 1536-well; inhibition, % at 9.4 µM; hit rate 0.15% among 340,000; AID 504523; in the data active = inhibition above about 12%;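 also: human Keap1 Kelch domain with fluorescein labeled Nrf2 9mer peptide probe; 0% = neutral control wells and 100% = peptide positive control; higher means more block of Keap1 binding to Nrf2 peptide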
Target sequence (Q14145 whole entry, looked up, the tested form may be a part): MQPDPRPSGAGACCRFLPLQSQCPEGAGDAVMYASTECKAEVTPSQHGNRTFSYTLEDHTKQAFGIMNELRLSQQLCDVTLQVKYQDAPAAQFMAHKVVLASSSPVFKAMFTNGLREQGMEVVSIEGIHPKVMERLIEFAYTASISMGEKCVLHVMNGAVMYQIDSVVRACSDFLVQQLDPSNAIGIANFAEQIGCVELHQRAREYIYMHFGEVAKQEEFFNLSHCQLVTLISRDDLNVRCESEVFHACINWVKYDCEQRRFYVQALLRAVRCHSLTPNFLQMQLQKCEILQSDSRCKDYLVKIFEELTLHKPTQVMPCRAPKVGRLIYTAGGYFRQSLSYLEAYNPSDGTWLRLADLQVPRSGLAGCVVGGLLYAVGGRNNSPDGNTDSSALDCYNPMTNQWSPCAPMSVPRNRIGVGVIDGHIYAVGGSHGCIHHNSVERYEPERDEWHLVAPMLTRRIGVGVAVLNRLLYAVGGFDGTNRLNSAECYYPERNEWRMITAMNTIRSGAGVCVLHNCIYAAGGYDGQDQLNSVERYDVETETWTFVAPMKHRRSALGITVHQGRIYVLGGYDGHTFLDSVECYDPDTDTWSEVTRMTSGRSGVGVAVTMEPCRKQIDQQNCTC
Tn6 DDE FP – inhibitors of Tn6 peptide binding to human fibrin DD(E) | AID 720509 | P02675 | hit rate 0.21% among 370,000 | Fibrin DD(E) TRITC-Tn6 fluorescence polarization displacement | inhibition, % at 8.3 µM;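 active = inhibition above a per-campaign cutoff: mean of compounds within control limits plus 3 SD, cut at about 15% in these data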;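 also: 0% = median of all compound wells on the plate and 100% = blocking peptide control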
Cardiac RTF inh – cardiac RTF calcium desensitization; P19429+P45379; IANBD-labeled cardiac RTF, Ca2+ fluorescence; inhibition, % at 7.15 µM; hit rate 0.12% among 340,000;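 active = inhibition above the mean inhibition of all tested compounds plus 3 SD, cut at about 17% in these data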;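 also: assay run at fixed EC70 calcium of 1.6 mM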
DDE Tn7 FP inh – DD(E)-Tn7 binding inhibition, primary FP screen; FP displacement of FITC-Tn7 peptide from fibrin DD(E); 0% = median of compound wells per plate; inhibition, % at 8.3 µM; hit rate 0.13% among 370,000;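 active = inhibition above the mean of compounds falling within the control limits plus 3 SD of them, cut at about 14% in these data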;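 also: 0% = plate median of compound wells and 100% = 10 µM Aha-Tn7 peptide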
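Assay system: human fibrin DD(E). Input: DD(E) 2 µM final. Medium: Tris buffer with calcium and detergent, pH 7.8. Compound dosing: single point at 8.3 µM. Timing: 10 min plus 3 h, room temperature. Technique: fluorescence polarization of the labelled Tn7 tracer. Read-out: percent inhibition. Replicates: singlicate testing.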
DDE Tn6 FP ctr – DD(E)-Tn6 binding inhibition, counter-screen | Fibrin DD(E), TRITC-Tn6 fluorescence polarization displacement; 0% = median of compound wells, not DMSO | inhibition, % at 8.3 µM | hit rate 2% among 680 | shares compounds with Tn6 DDE FP;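 active = inhibition above the mean of test compounds lying between the control limits plus 3 SD of those, cut at about 14% in these data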;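 also: 0% = median of compound wells and 100% = wells with Aha-Tn7 blocking peptide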
DDE Tn6 confirm – confirmation of inhibitors of Tn6 binding to human fibrin DD(E); inhibition, % at 8.3 µM; AID 720631; FP displacement of TRITC-Tn6 peptide from DD(E); 0% = per-plate median of test wells; hit rate 10% among 680; shares compounds with Tn6 DDE FP;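 active = inhibition above the mean of compounds lying within the control limits plus 3 SD, cut at about 16% in these data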;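 also: 100% = high control wells holding a competing inhibitor peptide at 10 µM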
* hit, by the source's call; i = inactive; x = no result given; + = active, no number.

SMILES	C-LANA FP	cardiac RTF act	Keap1-Nrf2 PPI	Tn6 DDE FP	Cardiac RTF inh	DDE Tn7 FP inh	DDE Tn6 FP ctr	DDE Tn6 confirm
CCCC(=Nc1ccccc1)C1=C(O)C(C(=O)OC)C(C)(C)CC1=O (centres undefined)	1.4	-5.8	-5.9	3.3	-3.8	4.0	x	x
CN(c1ccc(Cl)cc1)c1cc2c(c3c1ccn3C)C1CCC2O1 (centres undefined)	x	x	x	10.7	x	0.9	x	x
CCOC(=O)[C@]12CCCC3=C1N(CCC3)C(=O)[C@@H](CC(=O)N1CCOCC1)C2	x	x	x	4.2	x	5.0	x	x
COc1ccc(C(=O)NCc2ccc3c(c2)cc(C)n3C)cc1	0.3	7.1	1.8	19.1*	-6.1	-2.4	5.7	-1.1
Cc1cc(C)n(CC(O)Cn2c(C)c(C)c3ccccc32)n1 (centres undefined)	0.1	-2.0	-11.6	18.6*	2.5	3.3	-2.2	0.6
COc1cc(/C=C\C(=O)NCc2ccc3c(c2)cc(C)n3C)cc(OC)c1OC	2.6	-1.3	0.4	22.2*	-4.6	-8.0	9.9	4.6
O=C(Nc1ccc(S(=O)(=O)Nc2ncccn2)cc1)C1CC(=O)N(c2ccc(Cl)cc2)C1 (centres undefined)	-0.3	0.4	-0.9	16.6*	-1.3	5.1	-0.7	-4.3
Cc1ccc(S(=O)(=O)NCc2ccc3c(c2)cc(C)n3C)cc1	0.4	2.6	-1.0	71.1*	-3.0	-6.8	3.5	-0.6
Cc1nn(-c2ccccc2)cc1C(c1c(N)[nH]c(=S)[nH]c1=O)c1c(N)[nH]c(=S)[nH]c1=O	0.6	-6.0	-1.8	15.4*	10.8	1.1	-7.1	-28.1
COC1=C[C@H](C(=O)NCc2ccc(Br)cc2)C(C)C(c2ccccc2)CC1=O (some centres undefined)	x	x	x	0.5	x	7.0	x	x
COc1ccccc1NS(=O)(=O)c1cc(N)ccc1N1CCOCC1	2.4	0.6	-0.2	-1.3	1.6	7.2	x	x
N#C/C(=C\c1cccnc1)C(=O)Nc1ccc(O)cc1F	1.0	3.2	-4.8	49.4*	-13.9	0.3	-1.8	-1.1
CC1(C)Cc2cccc(OCC(O)CN3CCN(c4ccccn4)CC3)c2O1 (centres undefined)	-0.8	-7.7	-3.1	-2.1	-6.7	4.0	x	x
Cc1ccc(OC(=O)N(C)C[C@H]2OCc3cn(nn3)CCCC(=O)N([C@@H](C)CO)C[C@@H]2C)cc1	x	x	x	-2.8	x	3.2	x	x
Cc1[nH]c2c(ccc3cccnc32)c1C	0.5	1.1	-8.6	7.9	2.1	2.6	x	x
Cc1cc2cc(CNC(=O)Nc3ccc(Cl)c(Cl)c3)ccc2n1C	2.3	-6.6	1.2	96.0*	-2.9	-12.1	-0.2	34.7*
CC(C)[C@@H]1CC[C@@H](C)C[C@H]1OC[B-](F)(F)F	x	x	x	-4.2	x	-0.5	x	x
O=C(COC(=O)c1cccnc1Cl)Nc1ccc(N2CCOCC2)cc1	x	x	x	1.8	x	3.0	x	x
COc1ccc(C(=O)N/N=C/c2c[nH]c3ccccc23)cc1	-7.3	-4.5	-4.3	-6.1	-3.7	2.9	x	x
COCCn1c(C)cc(C2=NNC(=Nc3ccc(OC)cc3)SC2)c1C	-3.0	2.3	0.4	x	8.3	x	x	x
COc1cc(OC)cc(C(=O)N(CN2CCCC2=O)c2ccccc2OC)c1	-0.7	2.6	0.4	15.8*	-2.6	3.9	1.9	2.4
O=C1CC(c2ccccc2)c2cc(O)ccc2O1 (centres undefined)	-2.2	13.6	-1.6	8.8	2.3	-4.0	x	x
COc1ccc(N2C(=O)c3cccc4cccc(c34)C2=O)cc1	6.0	0.7	0.0	1.3	-5.8	-2.7	x	x
Cc1ccccc1-n1c(C)nnc1SCC(=O)N(C)C1CCS(=O)(=O)C1 (centres undefined)	-0.6	3.3	-1.7	19.4*	-0.1	0.1	-2.5	-4.9
Cc1cc2cc(CNC(=S)Nc3ccc(OC(F)F)cc3)ccc2n1C	1.1	2.3	-6.6	19.8*	-3.0	4.4	7.1	6.3
SMILES	C-LANA FP	cardiac RTF act	Keap1-Nrf2 PPI	Tn6 DDE FP	Cardiac RTF inh	DDE Tn7 FP inh	DDE Tn6 FP ctr	DDE Tn6 confirm
CC(=O)Nc1nc2cc3c(cc2s1)OCO3	-1.4	2.2	-4.7	15.5*	-3.9	5.4	3.8	3.9
CCc1nc2ccc(C(=O)NCCc3ccccn3)cn2c1N(C)CCC(C)C	x	x	x	10.7	x	1.9	x	x
CCOC(=O)c1cc2c(=Cc3ccc(N(C)C)cc3)c3ccccc3n2[n+]1C	-6.3	-5.2	-5.1	21.5*	-2.6	-2.3	5.7	-15.3
C[n+]1c(-c2ccccc2)cc2c(=Cc3ccccc3)c3ccccc3n21	0.2	-3.7	-6.4	16.5*	-0.8	-3.1	2.8	0.5
O=C(COC(=O)CC1CC2CCC1C2)NC(=O)NCc1ccco1 (centres undefined)	0.7	1.7	-5.2	19.5*	0.7	1.0	0.9	-5.2
CCOc1ccc(NC(=O)C(CC)NC(=O)c2ccccc2CO)cc1 (centres undefined)	-0.6	-1.6	3.9	19.9*	-4.5	0.8	-3.1	-6.4
C[n+]1ccc(/C=C/c2ccc(Br)cc2)cc1	-0.1	0.8	1.6	-3.8	-0.7	-2.2	x	x
CC(=O)N1CCN(C(=O)CCNS(=O)(=O)c2ccc(Br)cc2)CC1	-0.2	1.1	-0.8	18.1*	-5.4	-0.4	-0.3	-3.9
COCC(=O)NCc1ccc2c(c1)cc(C)n2C	4.0	-1.5	-2.2	20.6*	-5.0	3.0	1.0	0.4
O=S(=O)(c1ccccc1)c1cnn(-c2ccccc2)c1-c1ccc(Cl)cc1	0.7	2.5	-3.4	16.1*	-4.9	4.0	3.5	-6.2
COc1ccc(C(C#N)=Cc2cc(OC)c(OC)c(OC)c2)cc1	x	x	x	-0.2	x	-3.9	x	x
Nn1c(SCC(=O)N2CCOCC2)nnc1-c1cc(-c2ccc(Cl)cc2)n[nH]1	x	x	x	2.3	x	-3.8	x	x
COc1ccc(/C=C(\C#N)C(=O)NCC2CCCO2)cc1OC (centres undefined)	1.2	9.2	-0.7	1.1	-9.8	2.7	x	x
Oc1ccccc1C1CC(c2cccs2)=NC(c2cccc(Br)c2)N1 (centres undefined)	-0.2	0.0	-3.8	104.8*	1.1	6.4	5.7	-6.2
CSc1ccc(S(=O)(=O)N2CC(=O)Nc3ccccc32)cc1	-0.5	5.3	-5.8	15.8*	-0.2	-6.2	3.9	4.1
Cc1nn(Cc2c(F)c(F)c(F)c(F)c2F)c(C)c1NC(=O)c1nn(C)cc1Br	0.1	3.9	-1.9	1.1	-2.0	-1.5	x	x
COCC(=O)Nc1ccc2c(c1)C(=O)N(C)[C@@H]1CC[C@@H](CC(=O)OC)O[C@H]1CO2	x	x	x	6.0	x	1.6	x	x
COc1ccccc1OC(=O)CCN1c2ccccc2Sc2ccccc21	1.3	0.3	0.5	-5.5	-18.5	0.8	x	x

Source: PubChem (several laboratories)
